Measurements reported in ChEMBL document CHEMBL4196175, “First SAR Study for Overriding NRAS Mutant Driven Acute Myeloid Leukemia” (J Med Chem, 2018).
Active and inactive are the calls of the source. The rule behind the calls is not given here.

How the values were obtained:
[1] = target: T1, Mitogen-activated protein kinase kinase kinase kinase 2 (Mus musculus) (UniProt Q61161); experiment: Inhibition of GCK in mouse BA/F3 cells harboring NRAS-G12D mutant assessed as reduction in JNK phosphorylation at T183/Y185 at 1 uM after 2 hrs by Western blot analysis; assay type: cell-based
T1 sequence (whole entry): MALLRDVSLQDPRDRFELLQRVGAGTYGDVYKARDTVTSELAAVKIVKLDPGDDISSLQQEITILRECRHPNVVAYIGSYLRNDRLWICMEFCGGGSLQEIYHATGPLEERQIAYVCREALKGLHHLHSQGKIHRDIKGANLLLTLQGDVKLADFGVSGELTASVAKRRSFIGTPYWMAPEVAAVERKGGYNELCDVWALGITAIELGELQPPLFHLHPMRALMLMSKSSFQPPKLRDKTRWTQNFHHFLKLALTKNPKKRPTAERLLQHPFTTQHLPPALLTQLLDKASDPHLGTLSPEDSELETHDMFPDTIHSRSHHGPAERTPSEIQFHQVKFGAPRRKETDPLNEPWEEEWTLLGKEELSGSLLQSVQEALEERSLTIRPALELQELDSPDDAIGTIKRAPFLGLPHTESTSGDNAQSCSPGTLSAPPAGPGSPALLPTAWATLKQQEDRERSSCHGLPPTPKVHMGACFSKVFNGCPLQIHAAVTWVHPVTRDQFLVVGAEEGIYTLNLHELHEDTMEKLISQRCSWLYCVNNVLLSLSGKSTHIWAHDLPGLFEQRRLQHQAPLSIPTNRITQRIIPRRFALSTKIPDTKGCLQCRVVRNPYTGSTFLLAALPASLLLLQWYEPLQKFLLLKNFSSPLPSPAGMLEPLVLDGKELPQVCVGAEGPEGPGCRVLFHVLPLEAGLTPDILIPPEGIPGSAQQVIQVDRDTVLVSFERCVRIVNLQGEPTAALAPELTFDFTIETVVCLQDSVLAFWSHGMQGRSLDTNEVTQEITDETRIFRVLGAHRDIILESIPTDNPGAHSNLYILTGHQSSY
Procedure, shortened: (§1)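 Ba/F3-NRAS-G12D or OCI-AML3 cells exposed 2 h to compounds (1 µM, or a dose series in OCI-AML3); phospho-p70S6K1, phospho-AKT S473, phospho-JNK and phospho-p38 assessed by western blot, actin as loading control.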

[2] = target: T2, Activated CDC42 kinase 1 (Homo sapiens, UniProt Q07912); experiment: Inhibition of ACK1 in human OCI-AML3 cells harboring NRAS Q61L mutant assessed as reduction in P70S6K1 phosphorylation at Thr421/Ser424 at 1 uM after 2 hrs by Western blot analysis; assay type: cell-based; procedure, shortened: as §1
[3] = target: CYP3A4 (Homo sapiens, UniProt P08684); experiment: Inhibition of CYP3A4 (unknown origin) assessed as activity remaining at 10 uM relative to control; assay type: ADME; conditions: read-out: Activity
[4] = target: T1, Mitogen-activated protein kinase kinase kinase kinase 2 (Mus musculus); experiment: Inhibition of GCK in mouse BA/F3 cells harboring NRAS-G12D mutant assessed as reduction in p38 phosphorylation at Thr180/Tyr182 at 1 uM after 2 hrs by Western blot analysis; assay type: cell-based; procedure, shortened: as §1
[5] = Metabolic stability in mouse liver microsomes assessed as compound remaining at 1 uM after 30 mins; assay type: ADME, microsome; conditions: read-out: Stability
[6] = tested on: OCI-AML-3; experiment: Induction of apoptosis in human OCI-AML3 cells harboring NRAS Q61L mutant assessed as decrease in mcl1 levels at 1 uM after 24 hrs by Western blot analysis; assay type: functional, cell-based
Procedure, shortened: (§2)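 Cells treated 24 h with indicated concentrations (1 µM; 5 µM also used in Ba/F3-NRAS-G12D); cleaved PARP, cleaved caspase 3, bcl-2 and MCL1 detected by western blot with actin as loading control.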

[7] = target: T3, Mitogen-activated protein kinase kinase kinase kinase 2 (Homo sapiens) (UniProt Q12851); experiment: Inhibition of GCK in human OCI-AML3 cells harboring NRAS Q61L mutant assessed as reduction in p38 phosphorylation at Thr180/Tyr182 after 2 hrs by Western blot analysis; assay type: cell-based; procedure, shortened: as §1
T3 sequence (whole entry): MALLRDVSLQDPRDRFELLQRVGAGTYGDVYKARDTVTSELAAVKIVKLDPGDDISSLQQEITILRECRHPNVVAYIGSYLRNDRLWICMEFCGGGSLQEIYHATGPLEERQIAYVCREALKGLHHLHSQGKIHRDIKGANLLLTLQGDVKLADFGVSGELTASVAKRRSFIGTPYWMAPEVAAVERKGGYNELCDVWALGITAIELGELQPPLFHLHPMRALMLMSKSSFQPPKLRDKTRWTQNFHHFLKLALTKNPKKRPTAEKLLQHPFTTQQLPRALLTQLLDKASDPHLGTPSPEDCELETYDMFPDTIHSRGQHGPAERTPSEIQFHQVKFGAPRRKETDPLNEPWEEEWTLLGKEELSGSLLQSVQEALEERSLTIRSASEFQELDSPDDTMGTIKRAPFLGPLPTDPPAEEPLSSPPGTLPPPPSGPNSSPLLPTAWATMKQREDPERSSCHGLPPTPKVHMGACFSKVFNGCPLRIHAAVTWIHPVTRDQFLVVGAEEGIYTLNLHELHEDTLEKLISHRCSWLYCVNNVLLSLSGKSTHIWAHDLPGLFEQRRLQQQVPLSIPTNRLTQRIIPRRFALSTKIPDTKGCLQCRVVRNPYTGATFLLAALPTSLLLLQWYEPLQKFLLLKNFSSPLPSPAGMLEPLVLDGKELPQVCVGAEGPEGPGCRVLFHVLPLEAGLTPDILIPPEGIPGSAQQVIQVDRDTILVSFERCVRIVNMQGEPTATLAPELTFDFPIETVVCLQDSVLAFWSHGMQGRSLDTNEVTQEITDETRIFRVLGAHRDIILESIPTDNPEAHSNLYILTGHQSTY

[8] = tested on: OCI-AML-3; experiment: Cell cycle arrest in human OCI-AML3 cells harboring NRAS Q61L mutant assessed as accumulation at G0/G1 phase at 1 uM after 24 hrs by propidium iodide staining based FACS analysis; assay type: functional
Procedure, shortened: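 OCI-AML3 cells treated 24 h at indicated concentrations, including 1 µM; cell-cycle phase distribution measured by flow cytometry after propidium iodide staining.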

[9] = tested on: OCI-AML-3; experiment: Induction of apoptosis in human OCI-AML3 cells harboring NRAS Q61L mutant assessed as increase in apoptotic cells at 1 uM after 24 hrs by annexin V/propidium iodide staining based FACS analysis relative to control; assay type: functional
Procedure, shortened: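 Apoptosis scored by flow cytometry after FITC-annexin V/propidium iodide dual staining following 24 h exposure, at 1 µM or a range of indicated concentrations; three independent experiments, mean with SD, one-way ANOVA.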

[10] = target: T2, Activated CDC42 kinase 1; experiment: Inhibition of ACK1 in human OCI-AML3 cells harboring NRAS Q61L mutant assessed as reduction in AKT phosphorylation at S473 after 2 hrs by Western blot analysis; assay type: cell-based; procedure, shortened: as §1
[11] = target: T2, Activated CDC42 kinase 1; experiment: Inhibition of ACK1 in human OCI-AML3 cells harboring NRAS Q61L mutant assessed as reduction in P70S6K1 phosphorylation at Thr421/Ser424 after 2 hrs by Western blot analysis; assay type: cell-based; procedure, shortened: as §1
[12] = tested on: OCI-AML-3; experiment: Induction of apoptosis in human OCI-AML3 cells harboring NRAS Q61L mutant assessed as increase in cleaved PARP levels at 1 uM after 24 hrs by Western blot analysis; assay type: functional, cell-based; procedure, shortened: as §2

T2 sequence (Q07912 whole entry, looked up): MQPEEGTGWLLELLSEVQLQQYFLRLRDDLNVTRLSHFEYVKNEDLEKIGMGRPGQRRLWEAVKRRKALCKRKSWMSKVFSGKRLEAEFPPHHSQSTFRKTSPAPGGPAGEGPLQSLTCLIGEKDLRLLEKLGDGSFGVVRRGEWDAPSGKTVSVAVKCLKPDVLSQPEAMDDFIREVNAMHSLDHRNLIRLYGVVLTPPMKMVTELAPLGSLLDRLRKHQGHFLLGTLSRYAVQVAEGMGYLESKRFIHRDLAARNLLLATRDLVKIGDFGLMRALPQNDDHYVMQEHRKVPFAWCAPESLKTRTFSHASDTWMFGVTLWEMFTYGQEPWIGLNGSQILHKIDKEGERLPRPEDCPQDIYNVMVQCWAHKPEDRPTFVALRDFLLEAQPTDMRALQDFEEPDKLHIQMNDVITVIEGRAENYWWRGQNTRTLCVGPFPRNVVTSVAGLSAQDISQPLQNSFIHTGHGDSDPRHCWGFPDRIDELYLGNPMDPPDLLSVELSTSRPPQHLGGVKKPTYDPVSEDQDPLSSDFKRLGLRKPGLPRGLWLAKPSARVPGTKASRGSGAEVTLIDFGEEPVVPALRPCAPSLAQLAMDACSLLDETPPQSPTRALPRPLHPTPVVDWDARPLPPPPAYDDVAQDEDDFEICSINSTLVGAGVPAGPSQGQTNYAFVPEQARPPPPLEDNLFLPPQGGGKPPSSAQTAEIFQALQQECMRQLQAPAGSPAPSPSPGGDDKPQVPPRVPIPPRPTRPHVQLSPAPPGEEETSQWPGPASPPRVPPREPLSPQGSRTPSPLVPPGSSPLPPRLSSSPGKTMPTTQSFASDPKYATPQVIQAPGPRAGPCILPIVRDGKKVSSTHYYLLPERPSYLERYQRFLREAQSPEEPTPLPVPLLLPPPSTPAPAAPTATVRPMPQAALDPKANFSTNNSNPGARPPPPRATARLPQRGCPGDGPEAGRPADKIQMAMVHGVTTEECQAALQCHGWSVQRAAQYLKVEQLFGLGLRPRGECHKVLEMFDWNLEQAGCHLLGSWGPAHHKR
CYP3A4, sequence (P08684 whole entry): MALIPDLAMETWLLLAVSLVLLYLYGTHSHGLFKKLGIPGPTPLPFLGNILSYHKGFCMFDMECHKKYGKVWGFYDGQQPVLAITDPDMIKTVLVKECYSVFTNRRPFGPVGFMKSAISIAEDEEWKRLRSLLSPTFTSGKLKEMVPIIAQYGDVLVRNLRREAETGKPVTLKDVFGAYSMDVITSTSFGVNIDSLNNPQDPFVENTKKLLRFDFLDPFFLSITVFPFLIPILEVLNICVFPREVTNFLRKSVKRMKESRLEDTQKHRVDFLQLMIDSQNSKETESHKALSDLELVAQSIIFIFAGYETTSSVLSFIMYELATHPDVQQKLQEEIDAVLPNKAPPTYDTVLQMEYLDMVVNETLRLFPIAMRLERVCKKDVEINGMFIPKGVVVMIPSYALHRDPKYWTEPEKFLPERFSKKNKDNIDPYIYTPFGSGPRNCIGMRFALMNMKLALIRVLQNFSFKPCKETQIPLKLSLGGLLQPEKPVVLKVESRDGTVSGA

SMILES | reduction in JNK phosphorylation (active/inactive call) [1] | inhibition [2] | activity at 10 µM [3] | reduction in p38 phosphorylation (qualitative call) [4] | remaining at 0.5 h, 1 µM [5] | Activity [6] | inhibition [7] | Activity [8] | Activity [9] | inhibition [10] | inhibition [11] | Activity [12]
Cc1cc(Nc2ncc3c(n2)N(C)C(=O)N(c2cc(NC(=O)c4cccc(C(F)(F)F)c4)ccc2C)C3)n(C)n1 | Active | Active | > 100% | Active | 74.7% | – | – | – | – | – | – | –
Cc1ccc(Nc2ncc3c(n2)N(C)C(=O)N(c2cc(NC(=O)c4ccc(CN5CCC(N(C)C)C5)c(C(F)(F)F)c4)ccc2C)C3)cn1 (stereo unspecified) | Active | Active | 21.6% | Active | 58.7% | – | – | – | – | – | – | –
Cc1ccc(NC(=O)c2cccc(C(F)(F)F)c2)cc1N1Cc2cnc(N)nc2N(C)C1=O | Active | Active | > 100% | Active | 80% | Active | Dose-dependent effect | Active | 15 - 30% | Dose-dependent effect | Dose-dependent effect | Active

Continued, in another order:

reduction in JNK phosphorylation (active/inactive call) [1] | inhibition [2] | activity at 10 µM [3] | reduction in p38 phosphorylation (qualitative call) [4] | remaining at 0.5 h, 1 µM [5] | SMILES | Activity [6] | inhibition [7] | Activity [8] | Activity [9] | inhibition [10] | inhibition [11] | Activity [12]
Active | Active | 94.2% | Active | 24.2% | CCN1CCN(C(=O)c2ccc(Nc3ncc4c(n3)N(C)C(=O)N(c3cc(NC(=O)c5cccc(C(F)(F)F)c5)ccc3C)C4)cn2)CC1 | – | – | – | – | – | – | –
– | – | 88.5% | – | 49.1% | CC(=O)N1CCN(c2ccc(Nc3ncc4c(n3)N(C)C(=O)N(c3cc(NC(=O)c5cccc(C(F)(F)F)c5)ccc3C)C4)cn2)CC1 | Active | Dose-dependent effect | Active | 15 - 30% | Dose-dependent effect | Dose-dependent effect | Active
